An excerpt weighted towards active compounds, which were near 3.1% of everything screened.
PP5 inh: blocks human protein phosphatase 5 activity; P53041; purified PP5c, OMFP substrate fluorescence; inhibition, % at 6.7 µM; hit rate 0.18% among 320,000;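 active means inhibition above the campaign's mean inhibition across all tested compounds plus 3 SD, cut at about 9.5% in these data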
Target sequence (P53041 whole entry, looked up): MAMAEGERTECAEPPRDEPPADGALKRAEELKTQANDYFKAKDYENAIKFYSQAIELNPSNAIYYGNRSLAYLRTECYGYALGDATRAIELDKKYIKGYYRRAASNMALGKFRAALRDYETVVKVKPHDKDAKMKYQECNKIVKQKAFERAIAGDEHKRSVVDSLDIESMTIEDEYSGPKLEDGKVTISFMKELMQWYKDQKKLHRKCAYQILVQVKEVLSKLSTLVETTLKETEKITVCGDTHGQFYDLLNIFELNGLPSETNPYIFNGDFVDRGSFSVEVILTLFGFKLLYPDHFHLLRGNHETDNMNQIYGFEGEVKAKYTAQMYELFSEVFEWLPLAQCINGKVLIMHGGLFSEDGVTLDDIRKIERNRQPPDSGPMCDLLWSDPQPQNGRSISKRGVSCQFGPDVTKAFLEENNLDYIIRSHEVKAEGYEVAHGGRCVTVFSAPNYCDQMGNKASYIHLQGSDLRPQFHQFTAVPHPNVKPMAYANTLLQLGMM
NadD block: inhibitors of Staphylococcus aureus NadD | hit rate 0.78% among 360,000 | AID 602399 | inhibition, % at 20 µM | purified NadD enzyme, colorimetric absorbance read-out; in the data active means inhibition above about 26%
Myeloid diff 2: promotes myeloid progenitor differentiation; AID 624256; ER-HoxA9 myeloid progenitors, lysozyme-GFP differentiation, flow cytometry; hit rate 1% among 360,000; calls only at 10 µM;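 active means normalized GFP-positive differentiation at or above the plate's own cutoff, the solvent-only control mean plus 3 SD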;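 further: cells exposed to compound for four days before flow analysis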
PP1 counter: PP1-alpha (human) inhibition in PP5 counter-screen; P62136; purified PP1alpha, OMFP fluorescence; inhibition, % at 6.7 µM; hit rate 0.9% among 320,000;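 active means inhibition above the mean inhibition of all tested compounds plus 3 SD, computed separately for each screening campaign, cut at about 15% in these data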
HCV core dimer: blocks dimerization of HCV core protein. inhibition, % at 5 µM. hit rate 0.33% among 300,000. TR-FRET GST/Flag-core106 dimerization, 1536-well. AID 1899;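 active means inhibition above the mean of all tested compounds plus 3 SD, set per screening campaign, cut at about 45% in these data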
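Assay system – GST-tagged and Flag-tagged HCV core protein residues 1-106 · Quantity – core106 proteins, GST 13.5 nM and Flag 17 nM · Benchmarks – unlabelled core106 and no-GST-core106 wells · Read-out basis – percent inhibition of core106 dimerization signal · Detection – time-resolved FRET, ex 340 nm, em 617 and 671 nm · Schedule – 4 h at 22.5 °C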
Fh CTSL1 inh: cathepsin L1 inhibition, PFM18AAP counter-screen | hit rate 0.49% among 300,000 | inhibition, % at 5.96 µM | recombinant F. hepatica cathepsin L1, Z-Leu-Arg-MCA fluorescence | AID 1906;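 active means inhibition above the mean of all tested compounds plus 3 SD, set per screening campaign, cut at about 17% in these data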
Myeloid diff CP1: myeloid differentiation induction | AID 651706 | ER-HoxA9 myeloid progenitors, GFP/Mac1 double-positive flow | hit rate 2% among 2,300 | shares compounds with Myeloid diff 2 | calls only;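 active means share of green or green-and-red cells above 9 and 9% in run 1 or 4 and 3% in run 2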
GFP autofluor: compound fluorescence in myeloid differentiation counter-screen | shares compounds with Myeloid diff 2 | ER-HoxA9 myeloid progenitors, no estrogen, GFP autofluorescence flow cytometry; vehicle wells 0%, positive control 100% | fluorescence response, % (concentration not given with the values) | hit rate 7.4% among 2,300 | AID 651707;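 active means over 5% cells positive for green fluorescent reporter, or over 2% positive for both it and APC stain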
Each line names hits and unclear results; the compound was inactive in the other large screens (follow-up assays come after a bar, where shown).

CCn1nnnc1SCC(=O)N1CCCc2ccccc21	none | Myeloid diff CP1 inactive | GFP autofluor inactive
Cc1ccc(CN2CCC[C@]3(N[C@H](c4ccc(C)cc4)[C@@H]4C(=O)N(Cc5ccccc5)C(=O)[C@@H]43)C2=O)cc1	none (no result: PP5 inh, PP1 counter, HCV core dimer, Fh CTSL1 inh)
O=[N+]([O-])c1cc(-c2cccnc2)n[nH]1	none (no result: PP5 inh, PP1 counter, HCV core dimer, Fh CTSL1 inh)
O=C(CN1C(=O)NC2(CCCCC2)C1=O)Nc1ccccc1Cl	none | Myeloid diff CP1 inactive | GFP autofluor inactive
Cc1cc(Cl)c(S(N)(=O)=O)cc1OCC(N)=O	none
Cc1ccc(/C=N/N2CCN(Cc3ccccc3)CC2)cc1	none
CC(Sc1nc2ccccc2c(=O)n1C)C(=O)Nc1ccc2c(c1)OCCO2 (stereo not drawn)	none (no result: HCV core dimer, Fh CTSL1 inh) | Myeloid diff CP1 inactive | GFP autofluor inactive
COc1ccccc1-n1cc(C(=O)c2cc(Cl)ccc2O)cc(C#N)c1=O	none
COC(=O)[C@@H]1CCCN1C(=O)[C@@H](NC(=O)OC(C)(C)C)C(C)C	none
CC(C)[C@H](NC(=O)c1ccccc1Cl)C(=O)OCc1cc(=O)n2cc(Br)ccc2n1	none
COc1ccc(C(=O)NC(C)c2cnn(-c3ccccn3)c2C)o1 (stereo not drawn)	none
c1ccc2c(c1)NCCS2	Myeloid diff 2 active | Myeloid diff CP1 inactive | GFP autofluor inactive
O=C(NCc1cccs1)c1ccc(CS(=O)(=O)c2ccc(Cl)cc2)o1	Myeloid diff 2 active | Myeloid diff CP1 inactive | GFP autofluor inactive
CC(c1ccccc1)N1C(=O)CC(Sc2ncccc2C(=O)O)C1=O (stereo not drawn)	none (no result: Myeloid diff 2) | Myeloid diff CP1 inactive | GFP autofluor inactive
O=C(Nc1nnc(SCc2ccc(F)cc2)s1)C1CC(=O)N(c2ccc3c(c2)OCCO3)C1 (stereo not drawn)	none
O=C(Nc1cccc(F)c1)c1cc(S(=O)(=O)N2CCOCC2)ccc1N1CCCC1	none (no result: HCV core dimer, Fh CTSL1 inh)
CCOC(=O)C1(Nc2nccs2)Sc2ccccc2NC1=O (stereo not drawn)	Myeloid diff 2 active, Fh CTSL1 inh 33 | Myeloid diff CP1 inactive | GFP autofluor inactive
CC1Cc2nc(SCC(=O)N3CCCc4ccccc43)n(C)c(=O)c2S1 (stereo not drawn)	none | Myeloid diff CP1 inactive | GFP autofluor inactive
COc1ccccc1CC(NC(C)=O)C(=O)NC1CCN(S(=O)(=O)c2ccccc2)CC1 (stereo not drawn)	none (no result: PP5 inh, PP1 counter, HCV core dimer, Fh CTSL1 inh)
O=C(Cc1ccccc1)N/N=C/c1ccc(-c2ccc([N+](=O)[O-])cc2)o1	Myeloid diff 2 active | Myeloid diff CP1 inactive | GFP autofluor inactive
Cc1ccc(C(=O)NCCCn2ccnc2)cc1C	none
Cc1ccc(C)n1NC(=O)c1cccs1	none | Myeloid diff CP1 inactive | GFP autofluor inactive
O=C(C1CC1)N1CCc2cc(S(=O)(=O)NCC3COc4ccccc4O3)ccc21 (stereo not drawn)	Myeloid diff 2 active | Myeloid diff CP1 inactive | GFP autofluor inactive
Cn1c(=O)c2cc(NC(=S)NC3CC3)ccc2n1C/C=C/c1ccccc1	Myeloid diff 2 active (no result: PP5 inh, PP1 counter, HCV core dimer, Fh CTSL1 inh) | Myeloid diff CP1 inactive | GFP autofluor inactive
O=C1CC(C(=O)N2CCCc3ccccc32)CN1c1ccc(Cl)cc1 (stereo not drawn)	none | Myeloid diff CP1 inactive | GFP autofluor inactive
Cc1cc(=O)n2[nH]c(-c3ccc(F)cc3)cc2n1	none
O=C1NC(=S)N(C(=O)c2ccc(F)cc2)/C1=C/c1ccccc1	Myeloid diff 2 active | Myeloid diff CP1 inactive | GFP autofluor inactive
Cc1ccc(-c2nc(SCC(=O)NCC3CCCO3)c(-c3ccc(C)cc3)[nH]2)cc1 (stereo not drawn)	none | Myeloid diff CP1 inactive | GFP autofluor inactive
CN(C)c1ccc(CNC(=O)C2(C)Cc3c(-c4ccc5c(c4)OCO5)ccnc3O2)cc1 (stereo not drawn)	Myeloid diff 2 inconclusive (no result: PP5 inh, PP1 counter, HCV core dimer, Fh CTSL1 inh)
Cc1ccccc1N1C(=O)C(Cc2ccc(F)cc2)S/C1=C(\C#N)C(N)=O (stereo not drawn)	none | Myeloid diff CP1 inactive | GFP autofluor inactive
CCOC(=O)c1c(NC(=S)Nc2ccc(Cl)cc2)sc2c1CCN(C)C2	Myeloid diff 2 active | Myeloid diff CP1 inactive | GFP autofluor 47
CCOC(=O)C1CCN(CCC(=O)Nc2ccccc2Cl)CC1	none | Myeloid diff CP1 inactive | GFP autofluor inactive
N#C/C(C(N)=O)=C1/SC(Cc2ccc(F)cc2)C(=O)N1c1ccccc1 (stereo not drawn)	none | Myeloid diff CP1 inactive | GFP autofluor inactive
c1ccc(Cc2c(-c3ccccc3)nc3c4ccccc4ccn23)cc1	Myeloid diff 2 active (no result: PP5 inh, PP1 counter, HCV core dimer, Fh CTSL1 inh) | Myeloid diff CP1 inactive | GFP autofluor inactive
CCOc1ccccc1CNCc1ccc(F)cc1	none
Cc1ccc(C(=O)NNC(=O)CSc2nnc(-c3ccncc3)n2-c2ccc(C)cc2)cc1	none | Myeloid diff CP1 inactive | GFP autofluor inactive
Cc1cc(C)c(-c2cc(NC(=O)COC(=O)c3ccc(C#N)cc3)n(-c3ccccc3)n2)cc1C	none
CC1CCCCN1S(=O)(=O)c1cccc2nonc12 (stereo not drawn)	none (no result: PP5 inh, Myeloid diff 2, PP1 counter, HCV core dimer, Fh CTSL1 inh)
Cc1ccc(S(=O)(=O)N(C)Cc2cc3ccccc3[nH]c2=O)cc1	none | Myeloid diff CP1 inactive | GFP autofluor inactive
CS(=O)(=O)Nc1cccc(NC(=O)C2Cc3c(-c4ccccc4)ccnc3O2)c1 (stereo not drawn)	Myeloid diff 2 active (no result: PP5 inh, PP1 counter, HCV core dimer, Fh CTSL1 inh) | Myeloid diff CP1 inactive | GFP autofluor inactive
O=C(Nc1ccc(-c2nc3c(ccc4ccccc43)o2)cc1)c1ccco1	Myeloid diff 2 active | Myeloid diff CP1 inactive | GFP autofluor inactive
COc1ccc(C(=O)Nc2cccc(C(=O)N/N=C/c3ccc(OC)cc3OC)c2)cc1	none | Myeloid diff CP1 inactive | GFP autofluor inactive
COc1cc2c(cc1OC)CN(C1CCC(C(C)(C)C)CC1)CC2 (stereo not drawn)	none (no result: PP5 inh, PP1 counter, HCV core dimer, Fh CTSL1 inh)
CCOc1cc(C=C2C(=O)c3ccccc3C2=O)ccc1OCC(=O)Nc1ccc(C)cc1	Myeloid diff 2 active | Myeloid diff CP1 inactive | GFP autofluor inactive
CCC1c2ccc(C)n2CCN1C(=O)Nc1cc(Cl)ccc1OC (stereo not drawn)	none (no result: Myeloid diff 2) | Myeloid diff CP1 inactive | GFP autofluor inactive
Cc1nc(SCC(=O)N2CC(=O)Nc3ccccc32)nc(C)c1C	none
N/C(=N\OC(=O)C12CC3CC(CC(C3)C1)C2)c1cccnc1	none | Myeloid diff CP1 inactive | GFP autofluor inactive
COc1ccc(C(=O)Nc2nccs2)cc1[N+](=O)[O-]	none
CCOc1ccccc1-n1c(SCC(=O)N(C(C)C)C(C)C)nnc1-c1cccnc1	none | Myeloid diff CP1 inactive | GFP autofluor inactive
CC(=O)C(=Cc1ccc(Cl)cc1)C(=O)c1ccccc1	none (no result: PP5 inh, PP1 counter, HCV core dimer, Fh CTSL1 inh)
Cc1c(C(c2cc(O)ccc2Cl)c2c(C)n(C)n(-c3ccccc3)c2=O)c(=O)n(-c2ccccc2)n1C	none
COc1cc(/C=C2\NC(=S)N(C)C2=O)ccc1O	Myeloid diff 2 active | Myeloid diff CP1 inactive | GFP autofluor 5.1
C=CCNC(=O)COc1ccc(N(C)S(=O)(=O)c2ccc(NC(C)=O)cc2)cc1	none | Myeloid diff CP1 inactive | GFP autofluor inactive
CCOc1ccc(NC(=O)CN(c2ccc([N+](=O)[O-])cc2)S(=O)(=O)c2ccccc2)cc1	none

Source: PubChem BioAssay
